# Assay results from different studies.
# Lines come from different studies, so protocols differ.
# FAAH: Fatty-acid amide hydrolase 1 (FAAH, Homo sapiens, UniProt O00519)
# FLT3: Receptor-type tyrosine-protein kinase FLT3 (FLT3, Homo sapiens, UniProt P36888)
# TYRO3: Tyrosine-protein kinase receptor TYRO3 (TYRO3, Homo sapiens, UniProt Q06418)
# DHFR: Dihydrofolate reductase (DHFR, Homo sapiens, UniProt P00374)
# HTR2C: 5-hydroxytryptamine receptor 2C (HTR2C, Homo sapiens, UniProt P28335)
# Aldo-keto reductase family 1 member B1: Aldo-keto reductase family 1 member B1 (Bos taurus, UniProt P16116)
# MMP3: Stromelysin-1 (MMP3, Homo sapiens, UniProt P08254)
# CAMK2A: Calcium/calmodulin-dependent protein kinase type II subunit alpha (CAMK2A, Homo sapiens, UniProt Q9UQM7)
# F2: Prothrombin (F2, Bos taurus, UniProt P00735)
Compound,target,effect on,mode,technique,setting,IC50
Cc1nccc2c1c(=O)n(C)c1cc(OC[C@@H](N)CC(C)C)c(C#N)cc21,"BMP-2-inducible protein kinase (BMP2K, Homo sapiens, UniProt Q9NSY1)",enzyme activity,inhibitor,,,0.045 µM
O=C(Oc1nsnc1N1CCC(c2ccccc2)CC1)N1CCCCC1,FAAH,enzyme activity,inhibitor,,cell membranes,1.48 µM
CONc1ccnc(Nc2cccc(-c3cccnc3)c2)n1,FLT3,enzyme activity,inhibitor,,,> 34 µM
Cc1ccc(NC(=O)c2ccc(C)c(C(F)(F)F)c2)cc1C#Cc1nn(C2CCC(O)CC2)c2ncnc(N)c12 (stereo not drawn),TYRO3,enzyme activity,inhibitor,radiometric,,0.351 µM
O=C(O)c1ccc2nc(-c3ccc(OCc4ccccc4COc4ccc(-c5nc6ccc(C(=O)O)cc6[nH]5)cc4)cc3)[nH]c2c1,DHFR,enzyme activity,inhibitor,,,> 250 µM
O=C1NCCc2[nH]c(-c3cccnc3)cc21,"Casein kinase I isoform delta (CSNK1D, Homo sapiens, UniProt P48730)",enzyme activity,inhibitor,,,> 100 µM
c1cncc(-c2cccc(Nc3nccc(NC4CCCCC4)n3)c2)c1,FLT3,enzyme activity,inhibitor,,,0.032 µM
Cc1ccc(C(=O)Nc2ccc(Oc3cc4cnn(C)c4cc3-c3cn[nH]c3)c(F)c2)c(=O)n1-c1ccc(F)cc1,"Tyrosine-protein kinase receptor Tie-1 (TIE1, Homo sapiens, UniProt P35590)",enzyme activity in cells,inhibitor,,,> 1 µM
O=C(Nc1ccc(Br)cc1)N1CCC(n2c(=O)[nH]c3c(Br)cccc32)CC1,"Formamidopyrimidine-DNA glycosylase (Escherichia coli, UniProt P05523)",enzyme activity,inhibitor,,,> 100 µM
CN(CCCCNC(=O)c1cc2ccccc2[nH]1)[C@@H]1Cc2cccc3[nH]c(=O)n(c23)C1,HTR2C,ligand displacement,,radioligand,,3.08 µM
N[C@H](Cc1c[nH]c2ccccc12)C(=O)O,DHFR,enzyme activity,inhibitor,,,2000 µM
C/C(=N/N=c1/scc(-c2ccc(Br)cc2)n1-c1ccccc1)c1ccc2c(c1)OCCO2,Aldo-keto reductase family 1 member B1,enzyme activity,inhibitor,absorbance,,5.96 µM
O=C(Oc1nsnc1N1CCN(c2ccccc2)CC1)N1CCCCC1,FAAH,enzyme activity,inhibitor,,cell membranes,0.209 µM
Cc1ccc2nc(-c3ccc([N+](=O)[O-])cc3)n(Cc3ccccc3)c2c1,DHFR,enzyme activity,inhibitor,,,6.78 µM
C/C(=N/N=c1/scc(-c2ccc(Cl)cc2)n1-c1ccc(F)cc1)c1ccc2c(c1)OCCO2,Aldo-keto reductase family 1 member B1,enzyme activity,inhibitor,absorbance,,9.63 µM
CCNc1ccnc(Nc2cccc(-c3cccnc3)c2)n1,FLT3,enzyme activity,inhibitor,,,0.0475 µM
Cc1cnc(-c2ccc(-c3ccc(NC(=O)Nc4c(F)cc(F)cc4F)cc3F)c3c2C(=O)NC3)[nH]1,"Aurora kinase A (AURKA, Homo sapiens, UniProt O14965)",enzyme activity,inhibitor,,,0.00038 µM
C[C@H]1OC(=O)/C=C/C(=O)[C@@H](OC(=O)CCC(=O)O)CCCCCCCC[C@H]1O,MMP3,enzyme activity,inhibitor,,,10 µM
COc1cc(OC)c(C(=O)CCCCN2CCC3(CC2)NC(=O)NC3=O)cc1NS(=O)(=O)c1ccc(C(F)(F)F)cc1,HTR2C,ligand displacement,,radioligand,,0.003 µM
CN(C)c1ccc(Nc2nc(-c3ccncc3)nc3c2CC(N)CC3)cc1 (stereo not drawn),"Prostaglandin G/H synthase 1 (PTGS1, Homo sapiens, UniProt P23219)",enzyme activity,inhibitor,,,~4.5 µM
Cc1ccc2nc(-c3ccc(Cl)cc3)n(Cc3ccccc3)c2c1,DHFR,enzyme activity,inhibitor,,,2.35 µM
CN1CCN(c2ccc(Nc3ncc4cc(C#N)c(=O)n(C5CCCC5)c4n3)cc2)CC1,"Testis-specific serine/threonine-protein kinase 1 (TSSK1B, Homo sapiens, UniProt Q9BXA7)",enzyme activity,inhibitor,,,0.116 µM
CC(=N/N=c1\scc(-c2ccc(Br)cc2)n1-c1cccc2ccccc12)C12CC3CC(CC(C3)C1)C2,Aldo-keto reductase family 1 member B1,enzyme activity,inhibitor,absorbance,,12.9 µM
CNc1ccnc(Nc2cccc(-c3cccnc3)c2)n1,FLT3,enzyme activity,inhibitor,,,0.204 µM
COc1cccc(-n2c(-c3ccc([N+](=O)[O-])cc3)cs/c2=N/N=C\c2c[nH]c3ccccc23)c1,Aldo-keto reductase family 1 member B1,enzyme activity,inhibitor,absorbance,,4.21 µM
O=C(Oc1nsnc1N1CCC2CCCCC2C1)N1CCCCC1 (stereo not drawn),FAAH,enzyme activity,inhibitor,,cell membranes,0.031 µM
O=C(Nc1ccccc1C=NNS(=O)(=O)c1ccc2ccccc2c1)c1ccc([N+](=O)[O-])cc1,"UDP-N-acetylmuramate--L-alanine ligase (murC, Escherichia coli K-12, UniProt P17952)",enzyme activity,inhibitor,absorbance,,27 µM
CCCCNc1ccnc(Nc2cccc(-c3cccnc3)c2)n1,FLT3,enzyme activity,inhibitor,,,0.123 µM
O=C(Oc1nsnc1N1CCC(Cc2ccccc2)CC1)N1CCCCC1,FAAH,enzyme activity,inhibitor,,cell membranes,0.324 µM
CNC(=O)c1cc2c(Oc3ccc(NC(=O)C4(C(=O)Nc5ccc(F)cc5)CC4)cc3)ccnc2cc1OC,TYRO3,enzyme activity,inhibitor,radiometric,,0.013 µM
CN(C)CC#Cc1ccc2[nH]c3c(c2c1)-c1nc(N)ncc1CCC3,"Serine/threonine-protein kinase ULK3 (ULK3, Homo sapiens, UniProt Q6PHR2)",enzyme activity,inhibitor,radiometric,,> 10 µM
COc1ccc2c(Oc3ccc4c(C(=O)Nc5ccccc5N)cccc4c3)ccnc2c1,"Aurora kinase C (AURKC, Homo sapiens, UniProt Q9UQB9)",enzyme activity,inhibitor,,,> 0.5 µM
CC1Cc2ccccc2N1C(=O)NCCCCN(C)[C@@H]1Cc2cccc3[nH]c(=O)n(c23)C1 (mixture of isomers),HTR2C,ligand displacement,,radioligand,,> 10 µM
COc1ccc(S(=O)(=O)N2Cc3cc(O)c(O)cc3CC2C(=O)NO)cc1 (stereo not drawn),MMP3,enzyme activity,inhibitor,,,10 µM
c1cc(Nc2nccc(NC3CCCCC3)n2)cc(-c2cnccn2)c1,FLT3,enzyme activity,inhibitor,,,0.02 µM
CC(C)(C)n1nc(-c2cnc3cc(OC4CC4)ccc3c2)c(C(N)=O)c1N,CAMK2A,cell-free assay,inhibitor,,,> 10 µM
c1ccc(-c2ccccc2Nc2nccc(NC3CCCCC3)n2)cc1,FLT3,enzyme activity,inhibitor,,,> 13 µM
CC(Cc1ccc(C(C)(C)C)cc1)C(NN)c1nnnn1Cc1ccc2c(c1)OCO2 (stereo not drawn),"Endothiapepsin (EAPA, Cryphonectria parasitica, UniProt P11838)",enzyme activity,inhibitor,fluorescence,,18 µM
CC(C)(C)n1nc(-c2ccc3nc(OC4CC4)ccc3c2)c(C(N)=O)c1N,CAMK2A,cell-free assay,inhibitor,,,> 10 µM
CC1=C(/C=C/C(C)=C/C=C/C(C)=C/C(=O)O)C(C)(C)CCC1,F2,enzyme activity,inhibitor,fluorescence,,223 µM
CC(=N/N=c1\scc(-c2ccc(Br)cc2)n1-c1ccccc1)C12CC3CC(CC(C3)C1)C2,Aldo-keto reductase family 1 member B1,enzyme activity,inhibitor,absorbance,,4.4 µM
CCCC[C@@H](C(=O)N[C@@H](CC(=O)O)C(=O)N(C)[C@@H](Cc1ccccc1)C(N)=O)N(C)C(=O)[C@H](Cc1c[nH]c2ccccc12)NC(=O)CNC(=O)[C@H](Cc1ccc(O)cc1)NC(=O)[C@H](C)NC(=O)[C@@H](CCC(=O)O)NC(=O)CN1CCN(CC(=O)O)CCN(CC(=O)O)CCN(CC(=O)O)CC1,"Gastrin/cholecystokinin type B receptor (CCKBR, Homo sapiens, UniProt P32239)",ligand displacement,,radioligand,,0.00498 µM
CC1=C(/C=C/C(C)=C/C=C/C(C)=C/C=O)C(C)(C)CCC1,F2,enzyme activity,inhibitor,fluorescence,,74 µg/mL
CC(=N/N=c1\scc(-c2ccc(Br)cc2)n1-c1c(C)cccc1C)C12CC3CC(CC(C3)C1)C2,Aldo-keto reductase family 1 member B1,enzyme activity,inhibitor,absorbance,,4.21 µM
c1cc(Nc2nccc(NC3CCCCC3)n2)cc(-n2ccnc2)c1,FLT3,enzyme activity,inhibitor,,,0.016 µM
